Assays:
MT4 [1] = test: Concentration of compound required to achieve 50% protection of MT-4 cells against HIV-1 virus induced cytopathic effect; format: functional, cell-based; conditions: Homo sapiens
Summary of the method: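 HIV-1-infected MT-4 cells, scored for protection against virus-induced cytopathic effect. EC50 is the concentration protecting 50% of cells, given as the mean (± standard deviation or range) of at least two separate experiments.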

MT4 [2] = test: Concentration of compound required to reduce the viability of mock infected MT-4 cells against HIV-1 by 50%; format: functional; conditions: Homo sapiens
Summary of the method: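 Mock-infected MT-4 cells were exposed to the compound, and viability was measured. CC50 is the concentration that lowers the viability of these uninfected cells by 50%. Values are means (± standard deviation or range) from at least two separate experiments.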

[3] = CC50/EC50 ratio expressed as selectivity index(SI); format: functional
Summary of the method: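 Ratio of two MT-4 values from this work. CC50 is the concentration that reduces the viability of mock-infected MT-4 cells by 50%. EC50 is the concentration giving 50% protection of HIV-1-infected MT-4 cells against virus cytopathic effect. Both are means (± standard deviation or range) of at least two separate experiments.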

Compound	EC50 (MT4 [1]) [µM]	CC50 (MT4 [2]) [µM]	Ratio [3]
Cc1c(Sc2ccccc2)n(COCc2ccccc2)c(=O)[nH]c1=O	0.088	95	1080
CCOCn1c(Sc2ccccc2)c(CC)c(=O)[nH]c1=O	0.019	161	8500
Cc1c(Sc2ccccc2)n(COCCF)c(=O)[nH]c1=O	1.1	209	190
Cc1c(Sc2ccccc2)n(COCCN=[N+]=[N-])c(=O)[nH]c1=O	5.8	186	32
Cc1c(Sc2ccccc2)n(COCCCl)c(=O)[nH]c1=O	1.5	196	131
COCCOCn1c(Sc2ccccc2)c(C)c(=O)[nH]c1=O	8.7	299	34
CCc1c(Sc2ccccc2)n(COCCO)c(=O)[nH]c1=O	0.12	–	–
CCc1c(Sc2ccccc2)n(COCc2ccccc2)c(=O)[nH]c1=O	0.0059	34	5800
Cc1cn([C@H]2C[C@H](N=[N+]=[N-])[C@@H](CO)O2)c(=O)[nH]c1=O [ZIDOVUDINE]	0.003	–	2600
Cc1c(Sc2ccccc2)n(COCCO)c(=O)[nH]c1=O [HEPT]	6.5	> 500	> 77
Cc1c(Sc2ccccc2)n(COCCOCc2ccccc2)c(=O)[nH]c1=O	> 20	45	< 2.3
CCOCn1c(Sc2ccccc2)c(C)c(=O)[nH]c1=O	0.33	231	700

Source: ChEMBL document CHEMBL1125681, “Specific anti-HIV-1 "acyclonucleosides" which cannot be phosphorylated: synthesis of some deoxy analogues of 1-[(2-hydroxyethoxy)methyl]-6-(phenylthio)thymine” (J Med Chem, 1991)
